# Data: PubChem BioAssay
# The source made the active and inactive calls.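 How the source made its calls, unless noted: active means GFP response above 150% of the DMSO level; inconclusive means fewer than 70 events counted for a yeast strain; inactive means the rest.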
# Legend:
# [1] = RPL19A-GFP modulators, yeast TOR pathway, confirmation, cell-based, S. cerevisiae, flow cytometry, cherry picks, mother/daughter gates (AID 2270;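 active means GFP response below 50% of the DMSO control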); conditions: S. cerevisiae RPL19A-GFP strain, 3 h, at 10 µM, stronger effect = lower value, 100 = same GFP as DMSO wells
# [2] = LAP4-GFP expression modulators in yeast, confirmation, cell-based, cherry picks, flow cytometry, mother/daughter gates (AID 2271;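 active means GFP response above 150% of the DMSO control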;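 further: ratio of sample to DMSO plate mean so 100% equals DMSO level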); conditions: S. cerevisiae LAP4-GFP strain, 3 h, at 10 µM, stronger effect = higher value, 100 means same as DMSO control
# Summary of the method: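 Test system: GFP-fusion yeast strain / Amount: 0.2 OD600 cells / Buffer or medium: SC medium / Dosing: 10 µM single dose / Incubation: compound exposure 3 h at 30 °C, end-over-end rotation / Detection: HT flow cytometry, GFP fluorescence channel / Evaluation: median GFP fluorescence as percent of plate-mean DMSO wells / Control set: DMSO-only negative wells, rapamycin 400 ng/mL positive wells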
# [3] = modulators of MEP2-GFP levels in yeast, confirmation, S. cerevisiae, flow cytometry GFP, cherry picks (AID 2272;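 active means GFP response above 150% of the DMSO control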;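 further: ratio of well signal to plate DMSO mean so 100% equals DMSO level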); conditions: S. cerevisiae MEP2-GFP strain, 3 h, at 10 µM, stronger effect = higher value
# [4] = AGP1-GFP expression modulators, hit retest, confirmation, cell-based, flow cytometry, S. cerevisiae, cherry picks (AID 2273);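 further: median GFP channel fluorescence over the whole cell population gate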; conditions: S. cerevisiae AGP1-GFP strain, 3 h, at 10 µM
# [5] = modulators of CIT2-GFP expression in yeast, confirmation, S. cerevisiae, GFP fusion, cherry picks, mother/daughter gates (AID 2274); conditions: S. cerevisiae CIT2-GFP strain, flow cytometry, 3 h, at 10 µM, stronger effect = higher value
# [6] = measured here: daughter cell gate
# [7] = measured here: mother cell gate
# [8] = measured here: daughter cell gate response
# [9] = measured here: mother cell gate response
Structure (SMILES),GFP response vs DMSO [1],"GFP response vs DMSO [1, 6] [%]","GFP response vs DMSO [1, 7] [%]",GFP response relative to DMSO [2],"GFP response relative to DMSO [2, 8] [%]","GFP response relative to DMSO [2, 9] [%]",GFP response vs DMSO [3],"GFP response, % of DMSO [4]","GFP response, % of DMSO [5]","GFP response, % of DMSO [5, 6] [%]","GFP response, % of DMSO [5, 7] [%]"
CCOc1ccc(NC2=C(Cl)C(=O)N(Cc3ccccc3)C2=O)cc1,98.2% (inactive),98.3,100,102% (inactive),96.5,102,99.5% (inactive),95.8% (inactive),96.4% (inactive),98.3,94.5
Cc1ccc(C(C(=O)NC2CCCCC2)N(CCCN2CCOCC2)C(=O)c2snc(C(N)=O)c2N)cc1 (stereo not drawn),101% (inactive),102,102,105% (inactive),102,104,99.5% (inactive),104% (inactive),102% (inactive),98.3,103
CCC(=O)Nc1ccc(NC(=O)c2cc3ccccc3o2)cc1,103% (inactive),99.3,104,99.5% (inactive),99.1,98.4,101% (inactive),101% (inactive),97.3% (inactive),95.6,96.8
Cc1ccc2c(nc3s/c(=C\c4ccc(-c5ccccc5C(=O)O)o4)c(=O)n32)c1C,119% (inactive),117,117,243% (active),218,259,346% (active),119% (inactive),157% (active),158,154
CCOc1ccccc1N1CCN(C(=O)c2cccc(-c3ccc(O)cc3)c2)CC1,97% (inactive),96.7,97.3,98.7% (inactive),95.6,102,102% (inactive),92.4% (inactive),96.5% (inactive),94.8,94.4
CCC(Sc1nc(=O)cc(N)n1-c1ccccc1)C(=O)Nc1cc(C)on1 (stereo not drawn),98.2% (inactive),98.8,95.3,105% (inactive),105,96.5,108% (inactive),102% (inactive),109% (inactive),111,104
O=C(N/N=C/c1ccccc1Cl)c1cccc(F)c1,101% (inactive),98.1,99.8,103% (inactive),101,104,101% (inactive),98.8% (inactive),100% (inactive),101,98.1
CCn1c(=O)c(C(=O)NC(C)C)c(O)c2ccccc21,101% (inactive),98.7,101,101% (inactive),100,101,100% (inactive),97.8% (inactive),103% (inactive),99.7,103
CCNC(=O)c1ccccc1-c1nc(-c2ccccc2Cl)no1,95.6% (inactive),94.7,95,104% (inactive),97.5,104,103% (inactive),98.6% (inactive),98.6% (inactive),99.3,97.1
O=C(Nc1nnc(-c2ccccc2Cl)o1)c1ccc(S(=O)(=O)N2CCCCCC2)cc1,100% (inactive),98.6,99.8,97% (inactive),97.5,96.2,101% (inactive),95.1% (inactive),97.3% (inactive),93.8,98.1
O=C(N/N=C/c1ccc(Cl)cc1Cl)c1cccc(F)c1,97% (inactive),92.7,97.3,104% (inactive),98.2,109,103% (inactive),101% (inactive),86% (inactive),84.1,84.8
CC(=O)Nc1ccc(NC(=O)c2ccccc2F)cc1,99.8% (inactive),100,98.6,94.4% (inactive),94.2,94.1,99% (inactive),100% (inactive),103% (inactive),101,99.3
CCc1ccc(CNC(=O)CCC(=O)N2Cc3cccc(OC)c3Oc3ncccc32)cc1,99.2% (inactive),98.8,99.9,94.4% (inactive),94.2,95.2,101% (inactive),96.7% (inactive),102% (inactive),105,94.4
Cc1ccc(C2=NOC(=O)/C2=C\c2ccc(C)o2)cc1,101% (inactive),89.7,90.8,230% (active),134,224,110% (inactive),97% (inactive),87.2% (inactive),87.3,72.8
CCOc1ccc(C(=O)/C=C/c2ccc(SC)cc2)cc1,98% (inactive),100,96.8,102% (inactive),99.1,103,101% (inactive),102% (inactive),100% (inactive),99.2,80.9
CCc1ccc(OCC(=O)NNC(=S)NC(=O)C2CC2)c(Br)c1,82.8% (inactive),97.6,70.1,204% (active),164,203,126% (inactive),90.5% (inactive),115% (inactive),110,105
CC(C)COC(=O)NCC12C=CC(O1)C1C(=O)N(c3ccc(Cl)cc3)C(=O)C12 (stereo not drawn),99.6% (inactive),99.5,98.4,98.9% (inactive),101,99.5,106% (inactive),107% (inactive),101% (inactive),101,102

Structure (SMILES),GFP response vs DMSO [1],"GFP response vs DMSO [1, 6] [%]","GFP response vs DMSO [1, 7] [%]",GFP response relative to DMSO [2],"GFP response relative to DMSO [2, 8] [%]","GFP response relative to DMSO [2, 9] [%]",GFP response vs DMSO [3],"GFP response, % of DMSO [4]","GFP response, % of DMSO [5]","GFP response, % of DMSO [5, 6] [%]","GFP response, % of DMSO [5, 7] [%]"
Cc1ccccc1N1C(=O)CC(Sc2nnc(-c3ccccc3)o2)C1=O (stereo not drawn),94.6% (inactive),92.2,93.2,102% (inactive),101,103,103% (inactive),102% (inactive),97.3% (inactive),97.4,96.8
O=C(NC(=S)NNC(=O)[C@H]1C[C@@H]1c1ccccc1)c1cccc(F)c1,111% (inactive),115,110,150% (active),144,147,135% (inactive),109% (inactive),137% (inactive),141,127
Cc1ccc2c(c1)/C(=C/c1ccc(F)cc1)C(=O)N2,94.5% (inactive),92.2,92.7,124% (inactive),110,123,108% (inactive),98.4% (inactive),95.8% (inactive),97.6,94.9
O=C1C(Cl)=C(Nc2ccccc2O)C(=O)N1CCc1ccccc1,98% (inactive),97.8,97.9,103% (inactive),101,104,112% (inactive),104% (inactive),106% (inactive),104,104
Cc1c(O)ccc(C(=O)CN2CCN(c3ccc(F)cc3)CC2)c1O,98% (inactive),97.3,96.7,101% (inactive),99,101,106% (inactive),101% (inactive),101% (inactive),99.3,102
Cc1onc(-c2ccccc2)c1C(=O)N1CCC(C)CC1,92% (inactive),93.4,91.6,103% (inactive),102,103,118% (inactive),102% (inactive),108% (inactive),105,107
CCCn1c(=O)c(C(=O)NCc2ccc(OC)c(OC)c2)c(O)c2ccccc21,98% (inactive),97.6,97.6,102% (inactive),102,103,107% (inactive),95% (inactive),101% (inactive),97.2,101
Cc1cc(NC(=O)c2cc3ccccc3o2)ccc1NC(=O)c1ccccc1,98.4% (inactive),97.4,99.8,95.4% (inactive),94.4,96.1,102% (inactive),95.4% (inactive),101% (inactive),101,99.7
COc1ccc(-c2nc(-c3ccccc3OC)no2)cc1OC,100% (inactive),98.8,98.6,102% (inactive),99.1,104,105% (inactive),91.8% (inactive),94.4% (inactive),95.6,93.2
C=CCOc1ccc(C(=O)n2cc(C(=O)OC)c3ccccc32)cc1,95.6% (inactive),97.1,96.4,96.7% (inactive),99.2,96.1,96.2% (inactive),101% (inactive),101% (inactive),103,101
Cc1cccn2c(=O)c(/C=C(\C#N)C(=O)NCc3ccco3)c(N3CCC(C(N)=O)CC3)nc12,89.5% (inactive),90.9,91.4,99.8% (inactive),99.7,100,103% (inactive),101% (inactive),92.2% (inactive),95.2,92.8
CCCCCn1c(=O)c(C(=O)OCC)c(O)c2ccccc21,97.6% (inactive),96.1,99.7,99.2% (inactive),96,100,102% (inactive),90% (inactive),92.6% (inactive),89.9,93.8
CCCCN(CC)S(=O)(=O)c1ccc(C(=O)Nc2nnc(-c3ccccc3Cl)o2)cc1,98.8% (inactive),99.1,98.5,97.9% (inactive),99.2,98.3,109% (inactive),92.7% (inactive),98.3% (inactive),99.1,98.5
CCCCn1c(=O)c(C(=O)OCC)c(O)c2ccccc21,106% (inactive),101,108,105% (inactive),102,108,99% (inactive),97.5% (inactive),94.4% (inactive),90.2,94.4
Brc1ccc2c(c1)OCCOCCOc1cc(Br)ccc1OCCOCCOCCO2,99% (inactive),98.4,96.9,126% (inactive),123,126,111% (inactive),92.7% (inactive),96.9% (inactive),97.2,93.8
Cc1ccccc1N1C(=O)c2sc3nc4c(c(=O)n3c2C1=O)CCC4,96.2% (inactive),94.9,96.3,107% (inactive),107,110,99% (inactive),102% (inactive),90.1% (inactive),90.2,88.2
